Test results as given in article PMC12137828 (Nature Communications, 2025).
Read-outs that look alike come from different tables or passages of the source.

How the values were obtained:
AtDHAD = molecular target: T1, AtDHAD (Arabidopsis thaliana, UniProt Q9LIR4); test: MST assay, binding affinity
T1 sequence (Q9LIR4 35-608): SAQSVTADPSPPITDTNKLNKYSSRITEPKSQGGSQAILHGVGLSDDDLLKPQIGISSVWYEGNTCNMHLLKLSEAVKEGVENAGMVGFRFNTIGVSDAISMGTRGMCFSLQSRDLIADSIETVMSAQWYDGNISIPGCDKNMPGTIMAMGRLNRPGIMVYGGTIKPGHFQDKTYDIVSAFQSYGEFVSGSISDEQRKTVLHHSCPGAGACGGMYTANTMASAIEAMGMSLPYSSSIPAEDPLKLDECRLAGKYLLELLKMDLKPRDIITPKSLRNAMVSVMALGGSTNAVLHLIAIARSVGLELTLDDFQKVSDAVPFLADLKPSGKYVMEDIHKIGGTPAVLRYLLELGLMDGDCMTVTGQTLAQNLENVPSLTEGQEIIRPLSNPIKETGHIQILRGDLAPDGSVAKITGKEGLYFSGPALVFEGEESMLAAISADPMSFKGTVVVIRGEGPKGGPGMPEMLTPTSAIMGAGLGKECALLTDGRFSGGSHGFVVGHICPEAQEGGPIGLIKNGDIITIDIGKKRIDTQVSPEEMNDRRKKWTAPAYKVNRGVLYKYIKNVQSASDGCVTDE
Procedure, shortened: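 AtDHAD was expressed in E. coli BL21(DE3) under IPTG induction, with FeCl3 and L-Ara added to stabilise the [2Fe-2S] cluster. It was purified by Ni-NTA anaerobically and lysine-labelled with RED-NHS dye. Ligand from 10−10 to 10−1 M was incubated with 50 nM labelled protein for 30 min at 4 °C in phosphate buffer (0.05% Tween 20, pH 7.4). Excitation was 100% or 40%, with medium MST power. Kd is given as mean ± SD.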

cyanobacteria = details: by targeting DHAD ref 3; cited from earlier work
[1] = tested on: glufosinate-resistant Arabidopsis thaliana; details: 250 µM ref 2; cited from earlier work
[2] = tested on: 2-week-old A. thaliana plants; test: Postemergence treatment of A. thaliana; assay type: in vivo, Arabidopsis thaliana
Procedure, shortened: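 Col-0 seeds were chilled at 4 °C for 3 days and grown in soil pots in a light incubator at 22 °C with an 8 h light/16 h dark cycle. Test compound was dissolved in DMSO and diluted with 0.5% aqueous Tween 80 to a final 200 μg/mL (DMSO below 5%), then applied by foliar spray. Fresh weight inhibition was read out.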

Compound	Kd (AtDHAD; Kd) [µM]	growth of cyanobacteria (cyanobacteria)	herbicidal activity against glufosinate-resistant Arabidopsis thaliana [1]	Fresh weight inhibition rate (%) ([2]; 200 μg/mL foliar spray, 20 days after treatment)	symptoms after postemergence treatment of two-week-old plants ([2]; foliar spray, 200 μg/mL)	Kd (AtDHAD) [µM]
CC(C)(O)C(O)C(=O)O (stereo not shown) [Substrate (dihydroxyisovalerate), 2,3-dihydroxy-3-methylbutanoic acid]	5.39	–	–	–	–	–
O=C(O)C(O)C(=O)O [TA, tartronic acid]	507	inhibited the growth of cyanobacteria	–	–	–	–
aspterric acid [AA]	–	–	exhibits herbicidal activity	55.96	cessation of new leaf production and the onset of leaf wilting	3.41
